In brackets after ≈: the same amount, converted by molar mass.
Experiments:
[1] = Negative allosteric modulation of human GluN1a/GluN2D receptor expressed in CHO cells assessed as inhibition of glutamate and glycine-induced calcium flux preincubated for 5 mins followed by glutamate and glycine addition and measured after 5 mins by calcium 5 dye based FLIPR assay; format: cell-based
Outline: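 Tet-On CHO T-Rex cells expressing hGluN1a with GluN2A, 2B, 2C or 2D, plated at 20,000 cells/well and induced 24 h before the assay in the presence of ketamine. Cells loaded 1 h at room temperature with Calcium 5 dye, pH 7.4 HEPES buffer. Compound added 5 min, then glutamate (~EC80) plus 10 µM glycine for 5 min; FLIPR fluorescence normalized to control wells. Three independent runs in duplicate (two for some).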

[2] = Efflux ratio of apparent permeability across basolateral to apical side over apical to basolateral side in MDCK-MDR1 cells at 5 uM measured after 60 mins by LC-MS/MS analysis; format: ADME, cell-based, Canis lupus familiaris; conditions: dog
Outline: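 MDCK-MDR1 cells, passages 6-30, seeded at 3.4×10^5 cells/cm² and cultured 3 days. Test compound at 5 µM final (1% DMSO) in HBSS, pH 7.4, applied to the donor side. A→B and B→A runs at 37 °C for 60 min, in duplicate, quantified by LC/MS/MS. Efflux ratio taken as B-A/A-B; monolayer integrity checked by lucifer yellow.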

[3] = Metabolic stability in rat liver microsomes assessed as extraction ratio at 1 uM after 5 to 60 mins in presence of NADPH by LC-MS/MS analysis; format: ADME, Microsome; conditions: time 5-60 min, read-out: ERH
Outline: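 Human and rat liver microsomes, run in duplicate; stability reported as microsomal extraction ratio.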

[4] = Cmax in Sprague-Dawley rat at 0.5 mg/kg, iv or 2.5 mg/kg, po using 1:1 PEG-400/water formulation by LC-MS/MS analysis; format: ADME, organism-based; design: dose 2.5 mg/kg; conditions: in vivo
Outline: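 Rat IV/PO PK at 0.5 mg/kg IV and 2.5 mg/kg PO, dosed in 1:1 PEG400/water, n=3.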

Cytochrome P450 3A4 = Cytochrome P450 3A4 (Homo sapiens, UniProt P08684); test: Time-dependent inhibition of CYP3A4 in human liver microsomes at 10 uM using testosterone as substrate by LC-MS/MS analysis; format: ADME
Outline: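 CYP3A4 time-dependent inhibition in human liver microsomes. The compound (0.4 to 10 μM) was tested with and without 30 min preincubation. IC50 was taken from percent activity remaining versus vehicle, averaged over two independent experiments. A >2-fold IC50 shift after preincubation was the threshold for time-dependent inhibition.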

[5] = AUC (infinity) in mouse at 0.5 mg/kg, iv by LC-MS/MS analysis; format: ADME, organism-based; design: time infinity, route intravenous, dose 0.5 mg/kg; conditions: in vivo
[6] = Clearance in mouse at 0.5 mg/kg, iv by LC-MS/MS analysis; format: ADME, organism-based; conditions: in vivo
[7] = Cmax in Sprague-Dawley rat at 2.5 mg/kg, po by LC-MS/MS analysis; format: ADME, organism-based; design: route oral, dose 2.5 mg/kg; conditions: in vivo
Outline: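 Rat PK with IV and PO dosing, n=3. The usual doses were 0.5 mg/kg IV and 2.5 mg/kg PO in 20% HP-β-CD. One compound was instead given at 0.1 mg/kg IV and 0.5 mg/kg PO.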

[8] = AUC (infinity) in monkey at 0.5 mg/kg, po by LC-MS/MS analysis; format: ADME, organism-based, Macaca mulatta; design: route oral, time infinity, dose 0.5 mg/kg; conditions: rhesus monkey, in vivo
[9] = Oral bioavailability in mouse at 2.5 mg/kg by LC-MS/MS analysis; format: ADME, organism-based; conditions: in vivo
[10] = Solubility of compound in 50% polyethylene glycol 400; format: physicochemical
Outline: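 Solubility of the compound assessed in dosing excipients, including 30% SBE-β-CD, 50% PEG-400 and 20% HP-β-CD. The aim was a solution usable for rat dosing; the 20% HP-β-CD formulation was checked for a 0.1 mg/mL solution to support a 0.5 mg/kg dose.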

[11] = Tmax in Sprague-Dawley rat at 125 mg/kg, po administered via gavage after 24 hrs using HPMC formulation by LC-MS/MS analysis; format: ADME, organism-based; conditions: in vivo
Outline: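 Single oral gavage of a 5% HPMC suspension at 125, 250, 500 or 1000 mg/kg to male Sprague Dawley rats, 3 per group. Plasma was sampled at 6 time points from 0.5 to 24 h.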

[12] = Cmax in Sprague-Dawley rat at 500 mg/kg, po administered via gavage after 24 hrs using nanosuspension formulation by LC-MS/MS analysis; format: ADME, organism-based; design: route oral, time 24 hrs, dose 500 mg/kg; conditions: in vivo
Outline: (§1)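 Single oral gavage dose to male Sprague Dawley rats, 3 per dose level. Vehicles were a standard suspension in 5% HPMC (125, 250, 500 or 1000 mg/kg) or a nanosuspension (API:polymer 4:1), with stock diluted in vehicle on the day of dosing (100, 250 or 500 mg/kg). Blood was sampled at time points from 0.5 to 24 h.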

[13] = AUC (0 to 24 hrs) in Sprague-Dawley rat at 250 mg/kg, po administered via gavage after 24 hrs using nanosuspension formulation by LC-MS/MS analysis; format: ADME, organism-based; design: route oral, dose 250 mg/kg, time <=24; conditions: in vivo; outline: as §1
[14] = Toxicity in Sprague-Dawley rat assessed as change in behavior at 500 mg/kg/day, po administered as nanosuspension measured after 2 days; format: organism-based; conditions: in vivo, 48 h, time 2 day
Outline: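 Repeated daily oral dosing of a nanosuspension to rats for 14 days, with 500 mg/kg/day as the high dose. Clinical observations were recorded, and animals were moved to individual caging on Day 6.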

[15] = biological target: T1, Nuclear receptor subfamily 1 group I member 2 (Homo sapiens, UniProt O75469); test: Activation of human PXR expressed in human DPX2 cells assessed as induction of CYP3A by luciferase reporter gene assay relative to control; format: ADME, cell-based
T1 sequence (O75469 whole entry): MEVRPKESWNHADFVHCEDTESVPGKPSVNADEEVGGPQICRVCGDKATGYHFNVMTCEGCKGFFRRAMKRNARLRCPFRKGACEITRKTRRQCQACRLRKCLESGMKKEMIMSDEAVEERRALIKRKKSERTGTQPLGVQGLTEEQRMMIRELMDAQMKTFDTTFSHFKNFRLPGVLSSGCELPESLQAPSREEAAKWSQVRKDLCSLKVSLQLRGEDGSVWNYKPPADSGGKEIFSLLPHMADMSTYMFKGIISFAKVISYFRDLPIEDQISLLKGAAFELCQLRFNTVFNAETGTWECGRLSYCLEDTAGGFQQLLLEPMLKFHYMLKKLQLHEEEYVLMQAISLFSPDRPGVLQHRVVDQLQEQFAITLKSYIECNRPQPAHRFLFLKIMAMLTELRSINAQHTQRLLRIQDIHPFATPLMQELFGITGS
Outline: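 Luciferase reporter lines were used. DPX2 is HepG2 carrying human PXR plus a CYP3A4 promoter-luciferase construct. 1A2-DRE carries human AhR plus a CYP1A2 promoter with 3 DRE copies. Luminescence was read with ONE-Glo. Activation was expressed relative to rifampicin (PXR) or omeprazole (AhR).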

[16] = Solubility of compound in simulated gastric fluid at pH 1.2 measured after 3 days; format: physicochemical; conditions: time 3 day
Outline: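 Solubility in aqueous buffer at pH 2 and pH 7, and in simulated gastric and intestinal fluids.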

Chain of Cytochrome P450 3A4 (P08684 whole entry): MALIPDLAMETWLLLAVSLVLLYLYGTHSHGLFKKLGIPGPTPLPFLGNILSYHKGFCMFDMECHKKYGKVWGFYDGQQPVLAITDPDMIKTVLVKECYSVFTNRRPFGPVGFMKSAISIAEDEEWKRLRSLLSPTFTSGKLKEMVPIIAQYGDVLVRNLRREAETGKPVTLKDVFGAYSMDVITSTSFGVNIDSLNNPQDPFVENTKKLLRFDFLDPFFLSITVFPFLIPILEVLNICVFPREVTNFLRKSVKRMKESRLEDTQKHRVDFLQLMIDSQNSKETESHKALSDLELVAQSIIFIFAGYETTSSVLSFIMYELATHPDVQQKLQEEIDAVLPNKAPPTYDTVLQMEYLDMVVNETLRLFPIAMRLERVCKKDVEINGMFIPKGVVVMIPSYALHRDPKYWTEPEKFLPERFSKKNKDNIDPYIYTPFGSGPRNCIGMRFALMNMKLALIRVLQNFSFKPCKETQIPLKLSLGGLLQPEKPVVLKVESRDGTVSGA

IC50 [1]: > 10 µM | efflux ratio at 1 h, 5 µM [2]: 2.1 | hepatic extraction ratio at 1 µM [3]: < 0.17 | Cmax [4]: 479 ng/mL | TDI (Cytochrome P450 3A4): Not Active | AUC(0-inf) [5]: 156 ng·h/mL | clearance [6]: 54 mL/min/kg | Cmax [7]: 479 ng/mL | AUC(0-inf) [8]: 385 ng·h/mL | bioavailability [9]: 69% | solubility [10]: < 1000 µg/mL | Tmax [11]: 2.7 h | Cmax [12]: 18300 ng/mL | AUC(0-t) [13]: 86400 ng·h/mL | Activity [15]: < 20% | solubility at 72 h [16]: 4.4 µM (≈ 1.74 µg/mL)
Structure (SMILES): Cn1c(=O)n(CC(=O)N2CCC2)c2cc(-c3ccc(C(F)(F)F)s3)cnc21
Activity [14]: Toxic

From ChEMBL document CHEMBL4725355, “Design, Synthesis, and Preclinical Evaluation of 3-Methyl-6-(5-thiophenyl)-1,3-dihydro-imidazo[4,5-b]pyridin-2-ones as Selective GluN2B Negative Allosteric Modulators for the Treatment of Mood Disorders” (J Med Chem, 2020)
